Results published in ChEMBL document CHEMBL1157546, “3-(2-Aminocarbonylphenyl)propanoic acid analogs as potent and selective EP3 receptor antagonists. part 2: optimization of the side chains to improve in vitro and in vivo potencies” (Bioorg Med Chem, 2010).

Experiments:
[1] = molecular target: T1, Prostaglandin E2 receptor EP3 subtype (Mus musculus, UniProt P30557); assay: Antagonist activity at mouse EP3 receptor expressed in CHO cells assessed as inhibition of PGE2-induced increase intracellular calcium level in presence of 1% BSA by fluorimetry; format: functional, cell-based
T1 sequence (P30557 whole entry): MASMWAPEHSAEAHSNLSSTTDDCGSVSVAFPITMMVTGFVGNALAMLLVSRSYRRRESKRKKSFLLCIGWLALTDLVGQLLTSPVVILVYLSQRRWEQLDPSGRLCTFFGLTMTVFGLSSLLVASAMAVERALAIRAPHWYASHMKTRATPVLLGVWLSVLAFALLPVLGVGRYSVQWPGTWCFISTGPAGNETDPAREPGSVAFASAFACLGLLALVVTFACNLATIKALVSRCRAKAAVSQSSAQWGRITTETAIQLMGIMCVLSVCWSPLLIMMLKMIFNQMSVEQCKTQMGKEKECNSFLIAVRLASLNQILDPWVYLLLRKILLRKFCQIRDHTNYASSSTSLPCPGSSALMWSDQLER
How it was run: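 CHO cells expressing mouse EP3 seeded at 1 × 10⁴ cells/well and grown two days in 10% FBS/αMEM (37 °C, 5% CO2). Loaded 1 h with Fura 2/AM, indomethacin and 2.5 mM probenecid, rinsed, then held 1 h dark at room temperature in HBSS with 1% BSA and 10 mM HEPES. Compound added with 10 nM PGE2. Ca²⁺ read at 340/380 nm excitation, 500 nm emission; % inhibition relative to the PGE2 response without compound.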

[2] = molecular target: T1, Prostaglandin E2 receptor EP3 subtype; assay: Displacement of [3H]PGE2 from mouse EP3 receptor expressed in CHO cell membrane; format: cell membranes
[3] = test system: Rattus norvegicus; assay: Inhibition of PGE2-induced uterine contraction in intraduodenally dosed pregnant rat at 0.3 mg/kg; format: functional; settings: route intraduodenal
How it was run: (§1)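 Pregnant rats with uterine pressure recorded by transducer. Once spontaneous motility was stable, compound in 0.5% methylcellulose (5 mL/kg) or vehicle given intraduodenally. PGE2 given iv 30 min later.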

[4] = test system: Rattus norvegicus; assay: Inhibition of PGE2-induced uterine contraction in intraduodenally dosed pregnant rat at 1 mg/kg; format: functional; settings: route intraduodenal; how it was run: as §1
[5] = molecular target: Prostaglandin E2 receptor EP2 subtype (Mus musculus, UniProt Q62053); assay: Displacement of [3H]PGE2 from mouse EP2 receptor expressed in CHO cell membrane; format: cell membranes
[6] = molecular target: Prostaglandin E2 receptor EP4 subtype (Mus musculus, UniProt P32240); assay: Displacement of [3H]PGE2 from mouse EP4 receptor expressed in CHO cell membrane; format: cell membranes
[7] = molecular target: T2, Prostaglandin E2 receptor EP1 subtype (Mus musculus, UniProt P35375); assay: Displacement of [3H]PGE2 from mouse EP1 receptor expressed in CHO cell membrane; format: cell membranes
T2 sequence (P35375 whole entry): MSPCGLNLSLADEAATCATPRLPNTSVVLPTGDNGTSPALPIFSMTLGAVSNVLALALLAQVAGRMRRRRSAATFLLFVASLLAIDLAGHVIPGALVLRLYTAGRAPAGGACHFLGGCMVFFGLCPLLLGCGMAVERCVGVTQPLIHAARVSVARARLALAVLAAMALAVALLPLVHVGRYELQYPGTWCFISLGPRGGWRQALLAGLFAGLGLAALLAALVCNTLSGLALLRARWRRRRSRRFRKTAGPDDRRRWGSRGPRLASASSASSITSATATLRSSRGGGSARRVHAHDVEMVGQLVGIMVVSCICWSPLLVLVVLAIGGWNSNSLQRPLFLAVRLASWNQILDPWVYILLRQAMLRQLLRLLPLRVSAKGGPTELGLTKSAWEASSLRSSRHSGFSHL

Chain of Prostaglandin E2 receptor EP2 subtype (Q62053 whole entry): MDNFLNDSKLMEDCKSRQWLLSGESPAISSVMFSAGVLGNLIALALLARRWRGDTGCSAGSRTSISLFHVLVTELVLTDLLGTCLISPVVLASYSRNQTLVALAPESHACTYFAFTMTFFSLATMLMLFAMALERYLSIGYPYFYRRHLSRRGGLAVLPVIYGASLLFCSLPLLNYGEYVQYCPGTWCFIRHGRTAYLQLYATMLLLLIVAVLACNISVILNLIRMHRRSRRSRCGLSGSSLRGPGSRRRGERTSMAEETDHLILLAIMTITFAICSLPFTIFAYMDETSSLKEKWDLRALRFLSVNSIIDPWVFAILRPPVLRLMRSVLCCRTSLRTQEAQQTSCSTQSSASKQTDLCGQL
Chain of Prostaglandin E2 receptor EP4 subtype (P32240 whole entry): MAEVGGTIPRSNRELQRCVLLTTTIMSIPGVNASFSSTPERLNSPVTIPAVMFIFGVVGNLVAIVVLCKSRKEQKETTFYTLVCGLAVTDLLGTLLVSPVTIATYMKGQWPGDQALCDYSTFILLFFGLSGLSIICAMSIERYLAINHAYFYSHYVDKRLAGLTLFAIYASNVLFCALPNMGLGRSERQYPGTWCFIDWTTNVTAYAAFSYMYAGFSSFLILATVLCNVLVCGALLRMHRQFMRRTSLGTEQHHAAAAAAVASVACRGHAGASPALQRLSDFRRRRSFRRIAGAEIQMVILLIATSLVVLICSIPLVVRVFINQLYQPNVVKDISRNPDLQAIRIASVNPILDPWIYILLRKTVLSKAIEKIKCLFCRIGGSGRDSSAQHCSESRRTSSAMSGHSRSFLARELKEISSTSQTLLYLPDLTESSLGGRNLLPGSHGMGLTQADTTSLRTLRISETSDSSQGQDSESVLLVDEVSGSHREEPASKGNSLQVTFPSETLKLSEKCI

Structure (SMILES) | IC50 [1] | Ki [2] | further results
Cc1cc(C)cc(C(CC(C)C)NC(=O)c2cc(COc3cccc(F)c3F)ccc2CCC(=O)O)c1 (stereo not drawn) | 3.6 nM | 0.15 nM | 
COc1cccc(OCc2ccc(CCC(=O)O)c(C(=O)NC(CC(C)C)c3cc(C)cc(C)c3)c2)c1 (stereo not drawn) | 3.2 nM | 0.27 nM | 
CC(C)CC(NC(=O)c1cc(COc2ccccc2)ccc1CCC(=O)O)c1ccc(F)c(F)c1 (stereo not drawn) | 47 nM | 0.4 nM | 
CC(C)CC(NC(=O)c1cc(COc2ccccc2)ccc1CCC(=O)O)c1ccc(C(F)(F)F)c(F)c1 (stereo not drawn) | 53 nM | 0.7 nM | 
Cc1cc(C)cc(C(CC(C)C)NC(=O)c2cc(COc3ccccc3C#N)ccc2CCC(=O)O)c1 (stereo not drawn) | 9.4 nM | 0.35 nM | 
Cc1cc(C)cc(C(CC(C)C)NC(=O)c2cc(COc3cccc(C#N)c3)ccc2CCC(=O)O)c1 (stereo not drawn) |  |  | inhibition in vivo at 0.3 mg/kg [3]: 55%; inhibition in vivo at 1 mg/kg [4]: 95%
Cc1cc(C)cc(C(CC(C)C)NC(=O)c2cc(COc3ccc(F)c(F)c3)ccc2CCC(=O)O)c1 (stereo not drawn) | 5.7 nM | 0.34 nM | 
Cc1cc(C)cc(C(CC(C)C)NC(=O)c2cc(COc3cc(F)cc(F)c3)ccc2CCC(=O)O)c1 (stereo not drawn) | 10 nM | 0.19 nM | 
COc1ccccc1C(CC(C)C)NC(=O)c1cc(COc2ccccc2)ccc1CCC(=O)O (stereo not drawn) | 190 nM | 1.2 nM | 
CC(C)CC(NC(=O)c1cc(COc2ccccc2)ccc1CCC(=O)O)c1ccc(Cl)cc1 (stereo not drawn) | 51 nM | 0.28 nM | 
CC(C)CC(NC(=O)c1cc(COc2ccccc2)ccc1CCC(=O)O)c1cccc(F)c1 (stereo not drawn) | 40 nM | 0.2 nM | 
CC(C)CC(NC(=O)c1cc(COc2ccccc2)ccc1CCC(=O)O)c1ccc(F)cc1 (stereo not drawn) | 20 nM | 0.93 nM | 
COc1ccc(C(CC(C)C)NC(=O)c2cc(COc3ccccc3)ccc2CCC(=O)O)cc1 (stereo not drawn) | 59 nM | 0.36 nM | 
CC(C)CC(NC(=O)c1cc(COc2ccccc2)ccc1CCC(=O)O)c1ccccc1F (stereo not drawn) | 130 nM | 1.4 nM | 
COc1cccc(C(CC(C)C)NC(=O)c2cc(COc3ccccc3)ccc2CCC(=O)O)c1 (stereo not drawn) | 21 nM | 0.13 nM | 
Cc1cc(C)cc(C(CC(C)C)NC(=O)c2cc(COc3ccccc3F)ccc2CCC(=O)O)c1 (stereo not drawn) | 13 nM | 0.1 nM | 
CC(C)CC(NC(=O)c1cc(COc2ccccc2)ccc1CCC(=O)O)c1ccc2c(c1)OCCO2 (stereo not drawn) | 19 nM | 0.44 nM | 
Cc1ccc(C(CC(C)C)NC(=O)c2cc(COc3ccccc3)ccc2CCC(=O)O)cc1F (stereo not drawn) | 67 nM | 0.2 nM | 
Cc1cc(C(CC(C)C)NC(=O)c2cc(COc3ccccc3)ccc2CCC(=O)O)ccc1F (stereo not drawn) | 18 nM | 0.16 nM | inhibition in vivo at 0.3 mg/kg [3]: 31%; Ki [5]: > 10 µM; Ki [6]: 630 nM; inhibition in vivo at 1 mg/kg [4]: 73%; Ki [7]: > 10 µM
CC(C)CC(NC(=O)c1cc(COc2ccccc2)ccc1CCC(=O)O)c1cccc(Cl)c1 (stereo not drawn) | 35 nM | 0.18 nM | 
CC(C)CC(NC(=O)c1cc(COc2ccccc2)ccc1CCC(=O)O)c1cccc(C(F)(F)F)c1 (stereo not drawn) | 39 nM | 0.39 nM | 
COc1ccc(C(CC(C)C)NC(=O)c2cc(COc3ccccc3)ccc2CCC(=O)O)cc1F (stereo not drawn) | 42 nM | 0.14 nM | 
Cc1cc(C)cc(C(CC(C)C)NC(=O)c2cc(COc3c(F)cccc3F)ccc2CCC(=O)O)c1 (stereo not drawn) | 59 nM | 1.3 nM | 
Cc1cc(C(CC(C)C)NC(=O)c2cc(COc3cccc(C#N)c3)ccc2CCC(=O)O)ccc1F (stereo not drawn) | 2.8 nM | 0.2 nM | 
